Only some compounds are listed: those with a hit (about 2.5% of all), similar ones and a draw of the others.
HIV Env fusion – inhibitors of HIV-1 Env-driven cell-cell fusion, primary screen, HeLa-JRFL effector, CEM21 target cells, luciferase | inhibition, % at 12.3 µM | hit rate 1.1% among 360,000 | AID 651610, 2012;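 active means mean replicate inhibition score of at least 50 and every replicate individually at or above 50; inconclusive means only one of the two criteria met; inactive means mean below 50 and not all replicates reaching 50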;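 further: 0% = plate neutral controls and 100% = maraviroc near 300 nM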
AF4-AF9 inh – inhibitors of AF4 peptide binding to AF9, primary screen, biochemical, AlphaScreen, biotin-AF4 peptide, FLAG-AF9, single point. hit rate 0.47% among 350,000. inhibition, % at 10 µM. Protein AF-9 (Homo sapiens), P42568. AID 651704, 2012;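 active means every replicate reaching a set inhibition limit, whatever the replicate mean, cut at about 25% in these data; inconclusive means mean inhibition reaches that limit but some replicates miss it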;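 further: 0% = plate neutral control median and 100% = total signal loss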
Target sequence (P42568 whole entry, looked up): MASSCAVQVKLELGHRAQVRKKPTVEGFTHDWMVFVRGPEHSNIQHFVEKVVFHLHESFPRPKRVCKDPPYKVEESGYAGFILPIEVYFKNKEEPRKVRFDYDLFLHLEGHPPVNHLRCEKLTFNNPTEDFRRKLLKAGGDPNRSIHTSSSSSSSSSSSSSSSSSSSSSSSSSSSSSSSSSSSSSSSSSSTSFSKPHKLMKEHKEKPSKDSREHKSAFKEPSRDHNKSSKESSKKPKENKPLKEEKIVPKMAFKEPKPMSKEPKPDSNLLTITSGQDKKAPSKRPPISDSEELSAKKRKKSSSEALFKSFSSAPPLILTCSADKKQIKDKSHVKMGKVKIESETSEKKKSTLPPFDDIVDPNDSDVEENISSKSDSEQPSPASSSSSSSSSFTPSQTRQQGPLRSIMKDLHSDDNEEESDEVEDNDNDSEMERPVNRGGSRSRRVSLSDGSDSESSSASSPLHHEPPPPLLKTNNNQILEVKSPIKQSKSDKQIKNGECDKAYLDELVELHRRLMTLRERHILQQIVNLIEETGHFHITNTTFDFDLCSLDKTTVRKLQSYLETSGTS
PAX8 reporter – inhibitors of PAX8-driven TPO luciferase reporter, primary screen, RMG-I cells, single concentration | hit rate 1.2% among 360,000 | AID 652154, 2013 | SteadyGlo, 24 h | inhibition, % at 12.6 µM;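 active means mean replicate inhibition at least 60% with every replicate also reaching 60%; inconclusive means only one of the two criteria is met; inactive means mean below 60% and not all replicates reaching 60%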;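 further: luciferase light reporting Pax8 driven TPO promoter activity; plate controls were median of neutral control wells for no effect and mitoxantrone controls for full effect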
EWS-Fli block – EWS/Fli-driven NR0B1 reporter inhibitors, primary screen, A673 cells, NR0B1 luciferase, luminescence, MLPCN library; AID 651661, 2012; inhibition, % at 12.6 µM; hit rate 0.67% among 350,000; viability-normalised;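 active means mean inhibition of at least 50% after viability correction, with every replicate also passing that limit; inconclusive means mean reaches 50% but only one of two replicates passes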;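 further: firefly luciferase signal divided by Alamar Blue viability fluorescence both relative to DMSO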
N-glyco inh – increase of ERlucT glycosylation luciferase signal, primary screen, N-linked glycosylation inhibitor project, D54 ERlucT cells, luminescence, set 2 | hit rate 0.23% among 360,000 | D54 ERlucT glycosylation luciferase reporter, 24 h; percent of 100 nM tunicamycin response | reporter increase, % at 12.5 µM;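 active means mean luciferase reporter signal, scaled so untreated is 0 and the glycosylation-blocking control 100, at or above a set limit in every replicate; inconclusive means mean reaches the limit but not every replicate does; inactive means mean below the limit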;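 further: luciferase carries N-glycosylation sites so blocking glycosylation raises the light; 0% = median of neutral control wells and 100% = median of 100 nM tunicamycin wells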
FN deposit inh – inhibitors of fibronectin matrix deposition, primary screen, AH1F cells, Alexa488-fibronectin fluorescence, plate reader | AH1F fibroblasts, overnight | inhibition, % at 12.6 µM | hit rate 0.086% among 350,000 | AID 743247, 2014;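 active means mean inhibition across replicates of 30% or more, regardless of how many single replicates reach that level; inconclusive means mean under 30% yet at least half of replicates reach 30%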;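 further: positive control wells lacked labelled fibronectin entirely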
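Material: AH1F fibroblasts assembling fluorescent fibronectin matrix; amount: 10000 AH1F cells/well; medium: DMEM, 2% serum; reagent: Alexa488-fibronectin, 24 nM final in well; dosing: single compound dose, delivered by pin transfer; incubation: 1 h adhesion, overnight exposure; detection: fluorescence after three HBSS washes, excitation 485 nm, emission 525 nm; measure: fibronectin deposition inhibition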
DNA binding – DNA binders by acridine orange displacement, dose response, counter-screen for EWS/Fli inhibitor project, biochemical, fluorescence polarization, cherry-pick; salmon sperm DNA acridine orange fluorescence polarization; hit rate 2% among 640; shares compounds with EWS-Fli block; AC35, µM (top dose mostly 68 µM), for inactives: at the top dose activity change, negative = DNA binding;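 active means fitted curve reaches a 35% signal fall AC35 below twice the sample's top valid tested dose, actives reach about 48 µM in these data; inactive means the rest, including activity in the rising direction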;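 further: lower polarization ratio signals compound binding to DNA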
Active calls of the source: *; i = inactive; ? = inconclusive; . = no result shown; ! = a repeat was not active; [ ] = dose if it differs, or a comment.

SMILES	HIV Env fusion	AF4-AF9 inh	PAX8 reporter	EWS-Fli block	N-glyco inh	FN deposit inh	DNA binding
C=C1C(=O)OC2C1CCC(C)C1C=CC(=O)C12C (stereo not drawn)	.	-5	75*	56*	21	9	7%
CN(C)c1ccc(-c2ccnc3c2CC(C)(C(=O)NCc2ccco2)O3)cc1 (stereo not drawn)	25	1	-11	64*	13	14	3%
C[C@H]1CN([C@@H](C)CO)S(=O)(=O)c2ccc(C#CC(C)(C)O)cc2O[C@@H]1CN(C)Cc1ccc(-c2ccccc2)cc1	46[16.7 µM]	1	.	68*	.	19	4%
C[C@@H]1CN([C@@H](C)CO)C(=O)c2cccc(NC(=O)CCCCCC(=O)Nc3ccccc3N)c2O[C@@H]1CN(C)Cc1ccc(Oc2ccccc2)cc1	.	1	26	53*	.	.	-4%
C[C@H]1CN([C@@H](C)CO)C(=O)Cc2cc(NC(=O)CCCCCC(=O)Nc3ccccc3N)ccc2O[C@H]1CN(C)Cc1ccc(C(F)(F)F)cc1	30[16.7 µM]	-1	36	56*	.	-12	-8%
COc1cccc(/C=N/NC(=O)CC2C(=O)NN=C2C)c1OC (stereo not drawn)	-10	.	15	.	-1	5	.
C[C@@H]1CCCCO[C@H](CN(C)Cc2ccc(C(F)(F)F)cc2)[C@H](C)CN([C@H](C)CO)C(=O)c2cc(NC(=O)CCCN(C)C)ccc2O1	-12[16.7 µM]	10	.	67*	.	.	0%
C=CC[n+]1c(-c2ccc(C)cc2)csc1Nc1ccc(NC(C)=O)cc1	32	19	8	62*	-3	-5	-6%
Cc1cc(SCn2nnc3ccccc3c2=O)nc2ccccc12	5	-7	-17	-8	-5	.	.
C[C@@H]1CN([C@H](C)CO)S(=O)(=O)c2ccc(C#CC3(O)CCCC3)cc2O[C@H]1CN(C)C(=O)c1ccncc1	10[16.7 µM]	-1	.	9	.	23	.
CO[C@@H]1CN(C)C(=O)c2ccc(NC(C)=O)cc2OC[C@@H](C)N(C(=O)c2ccccc2)C[C@H]1C	.	.	.	.	.	10	.
O=C(c1ccccn1)N1CC2(C1)[C@H](c1ccccc1)[C@@H](CO)N2C(=O)C1CCC1	.	-2	.	-10	.	1	.
Cc1c(-c2nc(-c3ccc(C(C)(C)C)cc3)no2)n(C)oc1=O	-105	-6	19	56*	-11	7	3.5µM*
CC(=O)Nc1ccc(OCC(=O)N(CC(C)C)C2CCS(=O)(=O)C2)cc1 (stereo not drawn)	0	-2	28	68*	4	3	0%
C[C@H]1CN([C@@H](C)CO)C(=O)c2cc(N(C)C)ccc2O[C@H]1CN(C)Cc1ccc(C(=O)Nc2ccccc2N)cc1	-8[16.7 µM]	.	3	61*	.	-17	-8%
C[C@@H]1CN([C@H](C)CO)C(=O)Cc2cc(NC(=O)Cc3ccccc3)ccc2O[C@H]1CN(C)S(=O)(=O)c1ccccc1	21[16.7 µM]	-2	-2	-12	.	.	.
COc1cccc(S(=O)(=O)N(C)C[C@H]2OCc3cnnn3CCCC(=O)N([C@@H](C)CO)C[C@H]2C)c1	13	-1	-17	60*!	3	13	-12%
O=C(NC(=O)c1ccccc1)Nc1ccccc1	-74	-3	-7	56*	-16	-2	-13%
C[C@H]1CN([C@@H](C)CO)C(=O)Cc2cc(NC(=O)CCCCCC(=O)Nc3ccccc3N)ccc2O[C@H]1CN(C)Cc1ccc(Oc2ccccc2)cc1	15[16.7 µM]	3	17	60*	.	.	-6%
COC(=O)C[C@H]1CC[C@@H]2[C@H](COc3ccc(NC(=O)Nc4cccc(Cl)c4)cc3C(=O)N2C)O1	22[16.7 µM]	0	-68	60*	.	-5	-4%
CO[C@H]1CN(C)C(=O)c2ccc(NS(=O)(=O)c3ccc(Cl)cc3)cc2OC[C@@H](C)N(C(=O)NC(C)C)C[C@H]1C	.	-1	.	-4	.	3	.
C[C@@H]1CN([C@H](C)CO)C(=O)Cc2cc(NC(=O)CCCCCC(=O)Nc3ccccc3N)ccc2O[C@@H]1CN(C)CC1CCCCC1	2[16.7 µM]	7	-1	61*	.	-19	2%
Cc1ccc(S(=O)(=O)NC[C@H]2CC[C@@H]3[C@@H](CN3C(=O)CN(C)C)O2)cc1	-13[16.7 µM]	-3	-3	-1	.	.	.
CC(C)(C)c1ccc(Oc2ccc(N)cn2)cc1	38	3	14	71*	-1	-7	-14%
COc1ccccc1/C=N/Nc1cc(C)nc(N2CCOCC2)n1	2	2	-5	4	1	3	.
SMILES	HIV Env fusion	AF4-AF9 inh	PAX8 reporter	EWS-Fli block	N-glyco inh	FN deposit inh	DNA binding
O=C(C[C@@H]1CC[C@H]2[C@@H](COC[C@@H](O)CN2C(=O)Cc2ccccc2)O1)NC1CCCC1	.	-2	-2	-7	.	-3	.
COc1ccc(NC(=O)N(C)C[C@H]2Oc3ccc(NS(=O)(=O)c4cn(C)cn4)cc3CC(=O)N([C@H](C)CO)C[C@@H]2C)cc1	-8[16.7 µM]	-2	-19	-1	.	1	.
C[C@@H]1CCCCO[C@@H](CN(C)Cc2ccc(C(F)(F)F)cc2)[C@H](C)CN([C@@H](C)CO)C(=O)c2cc(NS(=O)(=O)c3cccs3)ccc2O1	9[16.7 µM]	2	?	12	.	.	.
Cc1nc(N)nc(N)c1-c1ccc(Cl)c(Cl)c1	-16	5	54	53*	-8	.	-6%
CCOc1ccc(OCc2ccc(C(=O)NN=Cc3ccc[nH]3)cc2)cc1	.	-2	34	57*	-7	.	0%
C/C=C/c1ccc2c(c1)O[C@@H](CN(C)Cc1ccc(C(=O)O)cc1)[C@@H](C)CN([C@@H](C)CO)S2(=O)=O	-2[16.7 µM]	3	0	2	.	.	.
C[C@H]1CN([C@@H](C)CO)C(=O)Cc2cc(NC(=O)CCCCCC(=O)Nc3ccccc3N)ccc2O[C@H]1CN(C)Cc1ccc(Cl)c(Cl)c1	-1[16.7 µM]	1	53	51*	.	.	-7%
COc1ccc(S(=O)(=O)N(C)C[C@H]2OCCCC[C@@H](C)Oc3ccc(NC(=O)Nc4ccc(C(F)(F)F)cc4)cc3C(=O)N([C@@H](C)CO)C[C@H]2C)cc1	5[16.7 µM]	-9	8	-4	.	-8	.
O=C1NC(Cc2ccc(O)cc2)c2nc3ccc(Br)cc3c(=O)n2-c2cc3ccccc3cc21 (stereo not drawn)	-344	1	?	27	10	-7	.

From PubChem
